Runt-SMMHC FRET = inhibitors of human RUNX1 Runt domain binding to CBFb-SMMHC; Q01196+Q13951; Cerulean-Runt/Venus-CBFb-SMMHC FRET ratio 530/480, 1 h; inhibition, % at 20 µM; hit rate 0.74% among 220,000; AID 1434;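 active = mean inhibition across duplicate retests at 20 µM reaching about 50%, limit read from the data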;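 also: 0% = DMSO wells and 100% = wells with excess untagged CBFb-SMMHC; inhibitors lower the FRET ratio by blocking Runt binding to CBFb-SMMHC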
Runt-CBFb FRET = inhibitors of human RUNX1 Runt domain binding to CBFb | hit rate 0.46% among 220,000 | inhibition, % at 20 µM | Q01196+Q13951 | Cerulean-Runt/Venus-CBFb FRET ratio 530/480, 1 h;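 active = inhibition over about 50% at 20 µM in the single-dose screen, limit read from the data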;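 also: 0% = DMSO wells and 100% = excess unlabeled CBFb competitor control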
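Buffer or medium: Tris pH 7.5 buffer with BSA. Assay system: Cerulean-labeled Runt domain protein. Amount: each fluorescent fusion protein 100 nM. Read-out basis: loss of energy transfer signal. Incubation: 1 h compound exposure, room temperature. Probe or stimulus: Venus-CBFb binding partner, 100 nM. Detection: FRET, excitation 422 nm, emission at 530 and 480 nm.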
Hck-Nef inh = blocks Nef-activated human Hck kinase; inhibition, % at 20 µM; hit rate 0.68% among 220,000; Recombinant Hck-YEEI plus Nef, Z-Lyte FRET kinase assay; P08631;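 active = Hck-Nef kinase inhibition above about 50%, limit read from the data; inactive = inhibition below that limit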;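 also: 0% = DMSO with Hck plus Nef and 100% = Hck alone without Nef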
Target sequence (P08631 whole entry, looked up): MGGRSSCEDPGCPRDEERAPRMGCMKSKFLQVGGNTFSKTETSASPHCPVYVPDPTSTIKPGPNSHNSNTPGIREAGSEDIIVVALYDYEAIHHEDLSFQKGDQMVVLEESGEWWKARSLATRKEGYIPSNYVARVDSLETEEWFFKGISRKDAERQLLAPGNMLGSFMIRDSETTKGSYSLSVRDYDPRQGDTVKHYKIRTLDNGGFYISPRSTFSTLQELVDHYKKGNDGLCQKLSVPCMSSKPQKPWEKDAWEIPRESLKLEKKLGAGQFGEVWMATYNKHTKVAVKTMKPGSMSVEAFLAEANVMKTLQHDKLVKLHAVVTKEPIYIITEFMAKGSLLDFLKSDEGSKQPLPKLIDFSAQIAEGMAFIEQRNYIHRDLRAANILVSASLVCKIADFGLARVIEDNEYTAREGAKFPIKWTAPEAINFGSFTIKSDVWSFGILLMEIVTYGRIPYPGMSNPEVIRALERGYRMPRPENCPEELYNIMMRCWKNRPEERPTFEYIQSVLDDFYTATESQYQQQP
CaV13 ICDI inh = Disruptors of the CACNA1D IQ motif to Ca2+-dependent inactivation inhibitor domain association, primary screening, Förster resonance energy transfer in intact living …. HEK cells, CFP/YFP FRET ICDI-IQ, plate reader, 10 min; percent FRET-ratio fall versus neutral wells. inhibition, % at 12.3 µM. hit rate 0.098% among 340,000. AID 743397;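 active = mean replicate inhibition of at least 30% and at least 1% of replicates passing that level; inconclusive = only one of the two criteria is met; inactive = neither criterion is met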;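 also: 0% = median of the neutral control wells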
RanGTP-Impb inh = disruptors of Ran-importin-beta complex formation – biochemical, FRET, CFP-Ran, YFP-importin-beta, homogeneous, primary screen; cell-free CFP-Ran/YFP-importin-beta FRET ratio; inhibition, % (test concentration not listed); hit rate 1.1% among 300,000;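 active = more than half of the replicate wells show a fall in the fluorescence ratio signal beyond about 16%, limit read from the data, passing the limit was not always enough; inconclusive = exactly half of the replicate wells pass the set limit; inactive = fewer than half of replicates pass the limit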;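 also: 0% = DMSO wells and 100% = Ran loaded with GDP instead of GTP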
Hck Nef conf = confirmation of Hck-Nef kinase inhibitors | Recombinant Hck-YEEI:Nef, Z-Lyte FRET kinase assay | shares compounds with Hck-Nef inh | hit rate 28% among 1,300 | calls only at 10 µM;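 active = average inhibition of at least 50%, with Z-scores no higher than 3 in both the phospho-tyrosine peptide and fluorescence counterscreens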
Active calls of the source: *. Hits are enriched below; roughly 1.5% of the tested compounds scored in any of these assays.

Screening Cc1nnc(SCC(=O)Nc2ccc(N3CCN(S(C)(=O)=O)CC3)cc2)o1 returned CaV13 ICDI inh -4 and RanGTP-Impb inh -3.
`CN(Cc1ccccc1)C1CCNCC1` gave CaV13 ICDI inh -6 and RanGTP-Impb inh 6.
For COC(/C=C/Nc1ccc(OC)cc1)=C(C#N)C#N the results were Runt-SMMHC FRET 0, Runt-CBFb FRET 0, Hck-Nef inh -1, CaV13 ICDI inh -8 and RanGTP-Impb inh -4.
Screening CCCCn1nc(NC(=O)c2cccs2)c2cc3cc(OC)ccc3nc21 returned Runt-SMMHC FRET 78*, Runt-CBFb FRET 67*, Hck-Nef inh 37, CaV13 ICDI inh 54* and RanGTP-Impb inh 129*.
`COc1ccc(N2C(=O)CC(S/C(N)=N/N=C/c3ccnc4ccccc34)C2=O)cc1` (centres undefined) gave Runt-SMMHC FRET -7, Runt-CBFb FRET -4, Hck-Nef inh 31 and RanGTP-Impb inh -2.
Screening COc1ccc(C(=O)N2CCCC(C(=O)N3CCCCCC3)C2)cc1 (centres undefined) returned Runt-SMMHC FRET 2, Runt-CBFb FRET -1, Hck-Nef inh 57*, CaV13 ICDI inh -4, RanGTP-Impb inh -1 and Hck Nef conf inactive.
Screening Cc1ccc(Nc2nc(N)nc(CCl)n2)cc1 returned Runt-SMMHC FRET 2, Runt-CBFb FRET 1, Hck-Nef inh -2, CaV13 ICDI inh -5 and RanGTP-Impb inh 1.
For Cc1cc(NC(=O)C2CC2)n(-c2nc3ccccc3s2)n1 the results were Runt-SMMHC FRET 2, Runt-CBFb FRET -3, Hck-Nef inh 19, CaV13 ICDI inh -10 and RanGTP-Impb inh -1.
O=C1NC[C@@H](CCCCN2C[C@H](Cc3ccc(O)cc3)N(CCC3CCCCC3)C(=O)C2=O)N(Cc2ccccc2)C1=O was read as CaV13 ICDI inh -9.
Screening Nn1c(SCC(=O)Nc2nccs2)nnc1-c1ccccn1 returned CaV13 ICDI inh -16 and RanGTP-Impb inh 4.
Screening Cc1sc2ncnc(NCCc3ccc(S(N)(=O)=O)cc3)c2c1C returned Runt-SMMHC FRET -2, Runt-CBFb FRET -3, Hck-Nef inh 3, CaV13 ICDI inh -6 and RanGTP-Impb inh -2.
C=CCn1c(N)c(C(=O)NCC2CCCO2)c2nc3ccccc3nc21 (centres undefined) was read as Runt-SMMHC FRET 46, Runt-CBFb FRET 4, Hck-Nef inh 55* and RanGTP-Impb inh 107*.
Screening COCc1nnc(NC(=O)C2CC(=O)N(CCc3ccc(F)cc3)C2)s1 (centres undefined) returned CaV13 ICDI inh -3 and RanGTP-Impb inh 2.
CCN(CC)CCCN1C(=O)C(=O)/C(=C(/O)c2ccc(Cl)cc2)C1c1ccccn1 (centres undefined) was read as Runt-SMMHC FRET -3, Runt-CBFb FRET 0, CaV13 ICDI inh -4 and RanGTP-Impb inh 1.
CC(C)(C)n1nc(-c2ccc(F)cc2)c2c(N)ncnc21 was read as Runt-SMMHC FRET -68, Runt-CBFb FRET 2, Hck-Nef inh 109*, RanGTP-Impb inh inconclusive and Hck Nef conf active.
For Cc1cc(C)c(S(=O)(=O)N(C)CC(=O)N2CCCCC2)c(C)c1 the results were Runt-SMMHC FRET 2, Runt-CBFb FRET 0, Hck-Nef inh -3, CaV13 ICDI inh -5 and RanGTP-Impb inh -1.
C=CCn1c(NC(=O)c2ccc(Br)o2)c(S(=O)(=O)c2ccccc2)c2nc3ccccc3nc21 was read as Runt-SMMHC FRET 35, Runt-CBFb FRET 8, Hck-Nef inh 35, CaV13 ICDI inh -5 and RanGTP-Impb inh 45*.
For O=c1c2ccccc2oc2cc(NCCCN3CCOCC3)ccc12 the results were CaV13 ICDI inh -5 and RanGTP-Impb inh 46*.
CC(=O)Nc1ccc(N=Cc2c(O)c(C(=O)Nc3ccccc3)cc3ccccc23)cc1 was read as Runt-SMMHC FRET -70, Runt-CBFb FRET -52, Hck-Nef inh 69*, CaV13 ICDI inh -9, RanGTP-Impb inh 4 and Hck Nef conf inactive.
CC(C)(C)c1ccc(C(=O)NCC(=O)N2CCC3(CC2)NCCc2[nH]cnc23)cc1 was read as CaV13 ICDI inh -5 and RanGTP-Impb inh 4.
For COc1cccc2c1nc(C)c1cc(C)oc12 the results were Runt-SMMHC FRET 3, Runt-CBFb FRET -1, Hck-Nef inh 0, CaV13 ICDI inh -6 and RanGTP-Impb inh 33*.
N#Cc1c(NC(=O)CN2CCN(S(=O)(=O)c3ccc4c(c3)OCCO4)CC2)sc2c1CCC2 was read as Runt-SMMHC FRET -8, Runt-CBFb FRET -3, Hck-Nef inh 53*, CaV13 ICDI inh -5, RanGTP-Impb inh 2 and Hck Nef conf inactive.
For O=C(O)c1cc(S(=O)(=O)NCC2COc3ccccc3O2)ccc1Cl (centres undefined) the results were CaV13 ICDI inh -6.
NC(=S)n1[nH]c(-c2ccc([N+](=O)[O-])cc2)c(N=Nc2cccc([N+](=O)[O-])c2)c1=O was read as Runt-SMMHC FRET -3, Runt-CBFb FRET 1, Hck-Nef inh 76*, CaV13 ICDI inh -5, RanGTP-Impb inh -4 and Hck Nef conf active.
C/C=C1\NC(=O)[C@H](C)NC(=O)[C@@H](NC(=O)[C@H](Cc2ccc(O)cc2)NC(=O)[C@@H](NC(=O)/C(C)=C/C)C(C)C)[C@@H](C)OC(=O)[C@H](CC(C)C)NC(=O)[C@@H](CCC(=O)O)NC1=O was read as CaV13 ICDI inh -7.
CCN(CC)c1ncnc2c1ncn2[C@H]1CN(Cc2ccccc2)C[C@@H](COC(C)=O)O1 was read as CaV13 ICDI inh -10.
Cc1cccc(Nc2sc(C(=O)c3cc4cc(Cl)ccc4o3)c(N)c2C#N)c1 was read as Runt-SMMHC FRET -114, Runt-CBFb FRET -12, Hck-Nef inh 56*, CaV13 ICDI inh -17, RanGTP-Impb inh 2 and Hck Nef conf inactive.
`CN(C)c1ccc(C(=S)N2CCCC2)cc1Br` gave CaV13 ICDI inh -2 and RanGTP-Impb inh -5.
CCC(C)(C)n1nnnc1C(c1cc2cccc(C)c2[nH]c1=O)N1CCN(C(=O)c2ccco2)CC1 (centres undefined) was read as Runt-SMMHC FRET -131, Runt-CBFb FRET -18, Hck-Nef inh 0, CaV13 ICDI inh -3 and RanGTP-Impb inh 17*.

Screens: PubChem BioAssay, several laboratories
